Screening data: PubChem BioAssay, several laboratories
Only some compounds are listed: those with a hit (about 1.8% of all), similar ones and a draw of the others.
Efflux pump inh = antifungal efflux pump inhibition, Nile Red retention; 0.44% of 330,000 active; inhibition, % at 10 µM; S. cerevisiae Candida pump triplex; AID 485275;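 active means plate passing quality check with inhibition over a set limit, or well fluorescence over plate mean plus 4 SD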;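 further: Nile Red retained in pooled yeast measured as flow cytometry median fluorescence; 0% = buffer negative control and 100% = Enniatin B positive control; higher means more Nile Red kept so more efflux inhibition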
SUMO Mot1 rescue = inhibitors of SUMOylation pathway: yeast Mot1-301 growth rescue. AID 2716. 1% of 320,000 active. growth rescue, % at 18.8 µM. S. cerevisiae Mot1-301 growth rescue, ATP luminescence, 38.5C; percent above DMSO median, 100 means doubled;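 active means every valid replicate shows activation above 250% relative to neutral control wells; inactive means the rest, any valid replicate at or below 250%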;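 further: OY570 slx delta 5 strain wells were the positive control but not used for scaling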
Statin myotox sup = protects C2C12 myotubes from simvastatin toxicity; ATP luminescence, 48 h; scaled: DMSO 0, geranylgeraniol control 100; rescue of ATP level, % at 7.49 µM; 0.78% of 330,000 active; AID 602340;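 active means mean ATP rescue above about 67%, or every replicate alone reaching that limit, limit read from the data, passing the limit was not always enough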;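 further: myotubes were challenged with 10 µM simvastatin during compound exposure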
Cneo AK release = causes C. neoformans cell lysis | adenylate kinase release luminescence, 4 h; normalised: neutral wells 0, clomiphene wells 100 | lysis activity, % at 15 µM | 0.2% of 360,000 active | AID 651654;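 active means mean lysis activity across replicates of at least 80%, whatever share of replicates individually reach that level; inactive means mean lysis activity below 80%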
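Material – log-phase Cryptococcus neoformans yeast cells · Input – 5 × 10^6 yeast cells/mL · Medium – fresh YPD growth medium · Doses – single compound concentration per well · Timing – static 4 h at 37 °C with compound, 1 h detection · Detection – adenylate kinase release luminescence · Read-out – signal increase indicating cell lysis · Control set – Clomiphene as positive lysis control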
An asterisk follows results filed as active; · = no result given.

SMILES	Efflux pump inh	SUMO Mot1 rescue	Statin myotox sup	Cneo AK release
Cc1ccc(C)c(Cn2nnc3c(=O)[nH]c(C4CCCN(C(=O)CC(C)C)C4)nc32)c1 (stereo not given)	0.8	-8.9	85.4*	1.1
CCOc1ncnc2c1[nH]c1ccccc12	0.0	2.6	130.9*	-2.8
O=C(CC(SCc1ccco1)c1ccc(O)cc1)c1cccs1 (stereo not given)	-0.1	600.5*	44.0	-3.3
COc1ccc(C2CC(=O)C(C=NCCN3CCN(C(C)=O)CC3)=C(O)C2)cc1 (stereo not given)	0.1	5.8	19.5	-1.9
COCCNC(=O)C[C@H]1C[C@@H]2c3cc(NC(=O)C4CCC4)ccc3O[C@@H]2[C@H](CO)O1	·	·	-5.5	103.1*
CC(=O)c1cc(C#N)c(Oc2ccc(Cl)cc2Cl)nc1C	0.3	-4.7	166.6*	1.7
CCCCSc1nc2c(cc1C#N)CCC2	0.0	-6.1	-46.5	-2.1
CCCOc1ccc(N2C(=O)CC(N3CCC(c4nncn4CC)CC3)C2=O)cc1 (stereo not given)	0.0	307.3*	1.6	-6.3
COC(=O)N/N=C/c1ccc(-c2ccccc2Cl)o1	0.3	174.5	·	1.9
Cc1[nH]c(=O)[nH]c(=O)c1/C=C/C(=O)O	-0.1	853.2*	8.2	0.3
COc1ccc(N(CC(=O)O)S(=O)(=O)c2c(C)n[nH]c2C)cc1	0.0	-18.3	·	·
Cc1cc(C(=O)NNc2ccc(F)cc2F)no1	0.1	538.3*	·	2.1
COc1ccccc1N(C)c1cc2c(c3c1ccn3C)C1CCC2O1 (stereo not given)	·	·	-15.4	3.2
CC(C)CNC(=O)CN(C1CCCCC1)S(C)(=O)=O	-0.1	576.3	-3.6	-0.1
Cn1cnc(CCNC(=O)C[C@@H]2CC[C@H]3[C@@H](COC[C@H](O)CN3C(=O)C3CCCC3)O2)c1	·	·	10.8	-2.4
CC(C)(CN1CCCCC1)NS(=O)(=O)c1ccc(Cl)cc1	0.0	195.8	-6.9	0.7
NC(=S)N/N=C/c1ccc(C23CC4CC(CC(C4)C2)C3)cc1	0.6*	-25.7	·	·
CCOC(=O)NC(=O)/C(N=Nc1cc(C)cc(C)c1)=C(\C)O	-0.1	-7.1	·	·
N#C/C(=C\c1ccc(-c2cccc(C(F)(F)F)c2)o1)C(=O)Nn1cnnc1	0.0	5.6	·	-1.0
CN1CCc2nc(NC(=O)COc3ccc4ccccc4c3)sc2C1	0.2	-4.7	·	·
CSCC[C@H](NC(=O)OC(C)(C)C)c1nnc(SCC(N)=O)o1	0.0	-12.3	10.1	·
O=C1N(Cc2ccc(F)cc2Cl)c2ccccc2C12OCCCO2	0.0	9.5	8.5	4.1
CN1C(=O)c2cc(NC(=O)c3cscn3)ccc2OC[C@H]2O[C@H](CC(=O)NCc3ccc(Cl)c(Cl)c3)CC[C@H]21	·	·	78.2*	2.7
NC(=O)c1c(NC(=O)C2CCCO2)sc2c1CCC2 (stereo not given)	-0.1	4.3	-20.7	1.0
Cc1[nH]n(-c2ccccc2)c(=O)c1C(C[N+](=O)[O-])c1ccccc1Cl (stereo not given)	0.1	225.2	117.9*	7.9
SMILES	Efflux pump inh	SUMO Mot1 rescue	Statin myotox sup	Cneo AK release
COc1ccc(C2=CC(=O)C[C@H](c3ccc(OC)c(OC)c3)C2)cn1	0.1	-5.2	-8.1	-1.9
O=C(O)c1cccc(-c2ccc(/C=N/Nc3ccc([N+](=O)[O-])cc3)o2)c1	0.3	310.7*	·	-1.3
Cc1cc(C(=O)Nc2cccc3c2O[C@H](CN(C)Cc2ccc(Cl)c(Cl)c2)[C@@H](C)CN([C@@H](C)CO)C3=O)n(C)n1	·	·	-59.1	52.0
COc1ccc(OC)c(/C=N/NC(=O)Cn2ccnc2C)c1	0.0	1.0	3.4	·
Cc1cc(C)cc(NC(=S)NCCN(C2CCCCC2)C2CCCC2)c1	0.0	430.2*	·	·
CCc1ccc(NC(=O)C(C)Oc2nnc(-c3cccs3)c(-c3cccs3)n2)cc1 (stereo not given)	-0.1	-12.9	58.5	2.9
Clc1ccc(-n2nnc(-c3nccs3)n2)cc1Cl	·	330.4*	2.7	-3.8
CCOC(=O)C1CCN(CC(O)COc2ccc(C(C)(C)CC)cc2)CC1 (stereo not given)	0.2	62.6	18.7	-2.6
C[C@@H]1CCCCO[C@@H](CN(C)CC2CCCCC2)[C@@H](C)CN([C@H](C)CO)C(=O)c2cc(NS(=O)(=O)c3ccc(F)cc3)ccc2O1	·	·	96.3*	0.2
CCOc1cc(Cl)c(S(=O)(=O)NCCCn2ccnc2)cc1Cl	-0.1	356.0*	-26.8	-1.0
C[C@H](CO)N1C[C@H](C)[C@H](CN(C)C(=O)Nc2ccc3c(c2)OCO3)Oc2ncc(C#Cc3ccc(F)cc3)cc2C1=O	·	·	74.1*	-1.6
Cc1sc(NC(=O)c2ccc(Cl)s2)c(C(N)=O)c1C	-0.1	23.4	-56.5	-0.4
O=C(CSc1ccc2nnc(-c3cccnc3)n2n1)Nc1ccccc1C(F)(F)F	0.2	297.9*	·	-0.1
O=C(NC1CCN(C(=O)NCc2ccccc2)CC1)c1ccco1	0.1	7.2	100.7*	1.2
CCOC(=O)N1CCN(c2ccccc2O)CC1	0.0	4.3	124.4*	-0.8
CC(C)N(CCn1c(=S)[nH]c2ccccc2c1=O)C(C)C	0.1	308.2*	-6.2	3.4
Cc1ccc(S(=O)(=O)N2CCN(C(=O)/C=C/c3ccccc3)CC2)cc1C	·	·	16.3	3.4
COc1ccc(NC(=O)N(C)C[C@H]2Oc3ccc(NC(=O)c4ccncc4)cc3CC(=O)N([C@@H](C)CO)C[C@@H]2C)cc1	·	·	8.1	-0.5
CCCCC(=O)Nc1nnc(C2=COCCO2)o1	-0.1	2.2	-4.5	-0.5
CCN1CCN(C(=O)c2ccc(CS(=O)(=O)Cc3ccccc3F)o2)CC1	-0.1	-7.5	95.4*	-0.6
CC(C)(CO)Nc1nc(N2CCCC2)nc(N2CCCC2)n1	0.0	-14.1	16.3	0.6
COc1cccc(COC(=O)c2c(C)nn(-c3ccccc3)c2Cl)c1OC	0.0	-37.0	-9.4	0.7
COc1ccc(Nc2nnc(-c3ccc(C)cc3)c3ccccc23)cc1C(=O)N1CCCCC1	0.2	10.1	-7.7	9.8
COC(=O)c1c(C(=O)OC)c2cc(C)ccn2c1Cl	-0.1	·	100.7*	-1.9
CN(C)c1ccc(/C=C/c2cc[n+]([O-])cc2)cc1	-0.2	11.3	·	·
Cc1ccc(S(=O)(=O)N2CCC(c3nc4c(nnn4Cc4ccccc4)c(=O)[nH]3)CC2)cc1	0.8	-2.9	·	6.4
